Measurements gathered from unrelated publications.
Protocols differ between the studies behind these lines.
Cell line: MDA-MB-231
Observed: cell growth or viability

Compound | technique | time | IC50
Nc1cc(Cl)c(Cl)cc1N | – | 72 h | 150 µM
CO[C@]1([C@@H]2CSC(=O)N2C(=O)c2ccccc2)C[C@H]2C[C@@H](CC[C@H](C)/C=C\C=C\CC/C(C)=C\C(=O)O2)O1 | MTT | 72 h | 4.48 µM
CCC1(c2ccc(N)cc2)CCC(=O)NC1=O (stereo not shown) | CCK-8 | 48 h | > 50 µM
C/C1=C/C(=O)O[C@@H]2C[C@@H](CC[C@H](C)/C=C\C=C\CC1)O[C@@](O)([C@@H]1CSC(=O)N1CO)C2 | MTT | 72 h | 2.99 µM
O=C1[O][Pt]2([NH][C@@H]3CCCC[C@H]3[NH]2)[O]C1=O | MTT | 96 h | 2.6 µM
COc1c(O)cc2oc3cc(O)c(CC=C(C)C)c(O)c3c(=O)c2c1CC=C(C)C | – | 48 h | 20.7 µM
N.N.[Cl][Pt][Cl] | SRB | – | 12.2 µM
N[C@@H](Cc1ccc(N(CCCl)CCCl)cc1)C(=O)O | CCK-8 | 48 h | > 50 µM
COC(C(=O)N1C(=O)SCC1C1(OC)CC2CC(CCC(C)C=CC=CCCC(C)=CC(=O)O2)O1)c1ccccc1 (stereo not shown) | MTT | 72 h | 26.2 µM
Nc1cc(Br)c(Br)cc1N | – | 72 h | 60 µM
Cc1coc2c1c(=O)oc1c3ccccc3ccc21 | SRB | 72 h | 10.3 µg/mL
C/C1=C/C(=O)O[C@@H]2C[C@@H](CC[C@H](C)/C=C\C=C\CC1)O[C@@](OC(=O)c1ccccc1)([C@@H]1CSC(=O)N1)C2 | MTT | 72 h | 5.05 µM
N.N.[Cl][Pt][Cl] | – | 24 h | 68.4 µM
